Laboratory results published in ChEMBL document CHEMBL3352304, “Synthesis and evaluation of 3-salicyloylpyridine derivatives as cytotoxic mitochondrial apoptosis inducers” (Bioorg Med Chem Lett, 2014).
Activity calls are given as the source filed them. No cut-off for these calls is given here.

Key:
[1] = Cytotoxicity against human IMR32 cells after 48 hrs by SRB assay; format: functional, cell-based; conditions: IMR-32, 48 h
[2] = Cytotoxicity against human Hep cells after 48 hrs by SRB assay; format: functional, cell-based
MCF7 = assay: Cytotoxicity against human MCF7 cells after 48 hrs by SRB assay; format: functional, cell-based; conditions: MCF7, 48 h
[3] = Cytotoxicity against human PC3 cells after 48 hrs by SRB assay; format: functional, cell-based; conditions: PC-3, 48 h
HeLa = assay: Cytotoxicity against human HeLa cells after 48 hrs by SRB assay; format: functional, cell-based
PC-3 [4] = assay: Induction of intracellular ROS generation in human PC3 cells incubated for 12 hrs by DCFH-DA dye based spectrofluorimetry; format: functional, cell-based
Procedure, shortened: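 PC-3 cells plated at 1 × 10⁶ cells/dish in 24-well plates, adhered 6 h, then grown with or without test compound at 5, 10 and 15 µM for 12 h; DCFH-DA added 30 min before end. Trypsinized plus floating cells collected, 1 × 10⁶ cells pelleted, resuspended in ice-cold PBS (1.0 ml) and intracellular peroxides measured by spectrofluorimetry.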

PC-3 [5] = assay: Reduction in mitochondrial membrane potential in human PC3 cells incubated for 12 hrs by rhodamine-123 dye based spectrofluorimetry; format: functional, cell-based
Procedure, shortened: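 PC-3 cells (1 × 10⁶) in 24-well plates incubated with or without test compound at 1, 5 and 10 µM for 12 h at 37 °C, 5% CO₂, washed with PBS, then loaded with rhodamine-123 1 h in serum-free medium. Fluorescence read in a plate reader at excitation 480 nm / emission 530 nm; shown with SD.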

PC-3 [6] = assay: Induction of apoptotic morphological changes in human PC3 cells assessed as plasma membrane blebbing at cytotoxic IC50 level incubated for 12 hrs by DAPI staining based confocal laser microscopy; format: functional, cell-based
Procedure, shortened: (§1)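 PC-3 cells (1 × 10⁶) in 1 ml medium in 24-well plates grown to confluence 24 h at 37 °C, 5% CO₂, then exposed to test compound at its IC₅₀ for 12 h; camptothecin 2 µM as positive control. Medium replaced with serum-free medium, cells stained with DAPI (10 mM) 1 h at 37 °C and imaged by laser scanning confocal fluorescence microscopy against untreated control.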

PC-3 [7] = assay: Induction of apoptotic morphological changes in human PC3 cells assessed as plasma membrane blebbing at cytotoxic IC50 level incubated for 12 hrs by scanning electron microscopy; format: functional, cell-based
Procedure, shortened: (§2)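 PC-3 cells incubated with test compound at its IC₅₀ for 12 h, with 2 µM camptothecin as positive control and untreated cells as control; cell surface morphology examined by scanning electron microscopy.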

PC-3 [8] = assay: Induction of apoptotic morphological changes in human PC3 cells assessed as spherical cell shape changes at cytotoxic IC50 level incubated for 12 hrs by DAPI staining based confocal laser microscopy; format: functional; procedure, shortened: as §1
PC-3 [9] = assay: Induction of apoptotic morphological changes in human PC3 cells assessed as cell size condensation at cytotoxic IC50 level incubated for 12 hrs by scanning electron microscopy; format: functional, cell-based; procedure, shortened: as §2
PC-3 [10] = assay: Induction of apoptotic morphological changes in human PC3 cells assessed as cell surface smoothening at cytotoxic IC50 level incubated for 12 hrs by scanning electron microscopy; format: functional, cell-based; procedure, shortened: as §2
PC-3 [11] = assay: Induction of apoptotic morphological changes in human PC3 cells assessed as increase in apoptotic bodies at cytotoxic IC50 level incubated for 12 hrs by DAPI staining based confocal laser microscopy; format: functional, cell-based; procedure, shortened: as §1
PC-3 [12] = assay: Induction of apoptosis in human PC3 cells at 2 uM incubated for 12 hrs by DAPI staining based confocal laser microscopy; format: functional, cell-based
Procedure, shortened: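 PC-3 human prostate cancer cells (1 × 10⁶ in 1 ml medium) grown to confluence for 24 h at 37 °C, 5% CO₂, then exposed 12 h. Medium replaced with serum-free medium and cells stained with DAPI for 1 h at 37 °C. Nuclear and cell morphology imaged by laser scanning confocal fluorescence microscopy against untreated control cells.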

Row | Compound | IC50 [1] | IC50 [2] | IC50 (MCF7) | IC50 [3] | IC50 (HeLa) | also measured
1 | O=C(c1cccnc1)c1cc(Br)ccc1O | 23.4 µM | 29 µM | 53.5 µM | 60.2 µM | 29 µM | –
2 | O=C(c1cccnc1)c1cc(Cl)ccc1O | 19.5 µM | 27 µM | 29 µM | 24.8 µM | 24 µM | –
3 | O=C(c1cccnc1)c1cc(Cl)cc(Cl)c1O | 28.8 µM | 27 µM | 29.6 µM | 28.7 µM | > 100 µM | –
4 | O=C(c1cccnc1)c1cccc(Cl)c1O | 26 µM | 28 µM | 26.7 µM | 31.5 µM | 21 µM | –
5 | C=CCOc1cc(Br)ccc1C(=O)c1cccnc1 | 98 µM | > 100 µM | > 100 µM | > 100 µM | > 100 µM | –
6 | Cc1ccc(O)c(C(=O)c2cccnc2)c1 | 5.54 µM | 11 µM | 8.04 µM | 10 µM | 26 µM | Activity (PC-3 [4]): Dose-dependent effect; Activity (PC-3 [5]): Dose-dependent effect; Activity (PC-3 [6]): Active; Activity (PC-3 [7]): Active; Activity (PC-3 [8]): Active; Activity (PC-3 [9]): Active; Activity (PC-3 [10]): Active; Activity (PC-3 [11]): Active
7 | CO[C@@]12[C@H](COC(N)=O)C3=C(C(=O)C(C)=C(N)C3=O)N1C[C@@H]1N[C@@H]12 [MITOMYCIN] | – | – | – | 1.5 µM | – | –
8 | O=C(c1cccnc1)c1ccc(Br)cc1O | 89 µM | 85 µM | > 100 µM | 88.6 µM | 37 µM | –
9 | O=C(c1cccnc1)c1cc(F)ccc1O | 6.21 µM | 12 µM | 27.8 µM | 11.8 µM | 27 µM | –
10 | C=CCOc1c(Cl)cccc1C(=O)c1cccnc1 | 94 µM | 92 µM | > 100 µM | > 100 µM | 100 µM | –
11 | C=CCOc1ccc(F)cc1C(=O)c1cccnc1 | 91 µM | > 100 µM | > 100 µM | > 100 µM | 93 µM | –
12 | C=CCOc1ccc(Br)cc1C(=O)c1cccnc1 | 88 µM | 78 µM | 92 µM | 59 µM | 96 µM | –
13 | C=CCOc1ccc(C)cc1C(=O)c1cccnc1 | 87 µM | 72 µM | 84 µM | 98 µM | 94 µM | –
14 | CC(=O)O[C@H]1C(=O)[C@@]2(C)[C@H]([C@H](OC(=O)c3ccccc3)[C@]3(O)C[C@H](OC(=O)[C@H](O)[C@@H](NC(=O)c4ccccc4)c4ccccc4)C(C)=C1C3(C)C)[C@]1(OC(C)=O)CO[C@@H]1C[C@@H]2O [PACLITAXEL] | – | – | 0.2 µM | – | – | –
15 | O=C(c1cccnc1)c1ccccc1O | 33.7 µM | 31 µM | 24.6 µM | 33.4 µM | 33 µM | –
16 | C=CCOc1c(Cl)cc(Cl)cc1C(=O)c1cccnc1 | 52 µM | > 100 µM | 85 µM | 96 µM | 34 µM | –
17 | O=c1[nH]cc(F)c(=O)[nH]1 [FLUOROURACIL] | 1.3 µM | 0.5 µM | – | – | – | –
18 | C=CCOc1ccccc1C(=O)c1cccnc1 | 44 µM | > 100 µM | > 100 µM | 55 µM | > 100 µM | –
19 | CC[C@@]1(O)C(=O)OCc2c1cc1n(c2=O)Cc2cc3ccccc3nc2-1 | – | – | – | – | – | Activity (PC-3 [12]): Active
20 | C=CCOc1ccc(Cl)cc1C(=O)c1cccnc1 | 91 µM | > 100 µM | 54 µM | > 100 µM | 75 µM | –
